Test results as given in ChEMBL document CHEMBL3745596, “Chlorophenoxy aminoalkyl derivatives as histamine H(3)R ligands and antiseizure agents” (Bioorg Med Chem, 2016).
pKi: −log10 of the molar value. Calls of active or inactive are those of the source.

Experiments:
[1] = system: Mus musculus; test: Anticonvulsant activity in CF1 albino mouse assessed as protection against subcutaneous pentetrazole-induced seizure at 100 mg/kg, ip after 0.5 hrs; format: functional, organism-based
Procedure, shortened: (§1)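 Male CF-1 mice, ip in 0.5% methylcellulose; pentetrazole at CD97 (85 mg/kg) injected subcutaneously in a loose fold of neck skin. Observed 30 min; absence of even a threshold seizure (single clonic spasm lasting at least 5 s) counted as protection. Scored protected/tested, or ED50.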

[2] = system: Mus musculus; test: Anticonvulsant activity in CF1 albino mouse assessed as protection against maximal electroshock-induced seizure at 30 mg/kg, ip after 0.5 hrs; format: functional, organism-based
Procedure, shortened: (§2)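 Male CF-1 mice dosed ip as suspension in 0.5% methylcellulose. Corneal electrodes deliver 60 Hz alternating current, 50 mA for […], after a drop of 0.5% tetracaine HCl in 0.9% NaCl per eye. Protection means abolition of hindlimb tonic extension; scored as protected/tested, or ED50 with 95% confidence interval.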

[3] = system: Mus musculus; test: Anticonvulsant activity in CF1 albino mouse assessed as protection against subcutaneous pentetrazole-induced seizure at 100 mg/kg, ip after 4 hrs; format: functional, organism-based; procedure, shortened: as §1
[4] = system: Mus musculus; test: Anticonvulsant activity in CF1 albino mouse assessed as protection against maximal electroshock-induced seizure at 100 mg/kg, ip after 0.5 hrs; format: functional, organism-based; procedure, shortened: as §2
[5] = system: Mus musculus; test: Anticonvulsant activity in CF1 albino mouse assessed as protection against subcutaneous pentetrazole-induced seizure at 30 mg/kg, ip after 4 hrs; format: functional, organism-based; procedure, shortened: as §1
[6] = target: Histamine H3 receptor (Homo sapiens, UniProt Q9Y5N1); test: Displacement of [3H]-Nalpha-methylhistamine from human recombinant histamine H3 receptor expressed in HEK293 cells after 90 mins; format: cell-based
Chain of Histamine H3 receptor (Q9Y5N1 whole entry): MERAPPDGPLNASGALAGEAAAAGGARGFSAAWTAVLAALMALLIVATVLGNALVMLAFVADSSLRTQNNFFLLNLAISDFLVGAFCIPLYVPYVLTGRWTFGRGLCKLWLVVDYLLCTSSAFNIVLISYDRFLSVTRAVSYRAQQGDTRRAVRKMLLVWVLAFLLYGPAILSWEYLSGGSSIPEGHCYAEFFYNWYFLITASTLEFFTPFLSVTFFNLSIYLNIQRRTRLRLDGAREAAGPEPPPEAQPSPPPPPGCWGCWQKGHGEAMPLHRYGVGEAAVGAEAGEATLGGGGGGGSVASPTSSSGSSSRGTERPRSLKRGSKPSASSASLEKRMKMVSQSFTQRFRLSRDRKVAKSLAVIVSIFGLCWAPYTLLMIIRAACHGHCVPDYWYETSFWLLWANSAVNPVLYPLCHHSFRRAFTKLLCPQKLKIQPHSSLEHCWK

[7] = system: Mus musculus; test: Neurotoxicity in CF1 albino mouse at 30 mg/kg, ip after 4 hrs by rotarod test; format: toxicity, organism-based; settings: in vivo
Procedure, shortened: (§3)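 Rotarod neurotoxicity in male albino CF-1 mice dosed ip with compound suspended in 0.5% methylcellulose. Animal placed on a 1 inch diameter knurled plastic rod rotating at 6 rpm. Neurotoxicity scored when the animal falls off three times within 1 min. Readout is number of animals toxic/number tested at the stated time after dosing. TD50 with 95% confidence interval from the quantitative study.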

[8] = system: Mus musculus; test: Anticonvulsant activity in CF1 albino mouse assessed as protection against subcutaneous pentetrazole-induced seizure at 30 mg/kg, ip after 0.5 hrs; format: functional, organism-based; procedure, shortened: as §1
[9] = system: Mus musculus; test: Anticonvulsant activity in CF1 albino mouse assessed as protection against maximal electroshock-induced seizure at 30 mg/kg, ip after 4 hrs; format: functional, organism-based; procedure, shortened: as §2
[10] = system: Mus musculus; test: Neurotoxicity in CF1 albino mouse at 300 mg/kg, ip after 4 hrs by rotarod test; format: toxicity, organism-based; settings: in vivo; procedure, shortened: as §3
[11] = system: Mus musculus; test: Neurotoxicity in CF1 albino mouse at 30 mg/kg, ip after 0.5 hrs by rotarod test; format: toxicity, organism-based; settings: in vivo; procedure, shortened: as §3
[12] = system: Mus musculus; test: Neurotoxicity in CF1 albino mouse assessed as unable to grasp rotarod and death at 100 mg/kg, ip after 0.5 hrs by rotarod test; format: toxicity, organism-based; settings: in vivo
Procedure, shortened: (§4)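 Male albino CF-1 mice dosed ip with compound suspended in 0.5% methylcellulose, then placed on a 1-inch knurled plastic rod turning at 6 rpm. A fall three times within 1 min counted as neurotoxicity. Observations were made at 0.5 h and 4 h after dosing. Result given as animals showing toxicity per animals tested, with the kind of toxicity recorded.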

[13] = system: Mus musculus; test: Anticonvulsant activity in CF1 albino mouse assessed as protection against maximal electroshock-induced seizure at 300 mg/kg, ip after 0.5 hrs; format: functional, organism-based; procedure, shortened: as §2
[14] = system: Mus musculus; test: Neurotoxicity in CF1 albino mouse assessed as unable to grasp rotarod, death and diarrhea at 300 mg/kg, ip after 0.5 hrs by rotarod test; format: toxicity, organism-based; settings: in vivo; procedure, shortened: as §4
[15] = system: Mus musculus; test: Neurotoxicity in CF1 albino mouse at 100 mg/kg, ip after 4 hrs by rotarod test; format: toxicity, organism-based; settings: in vivo; procedure, shortened: as §3
[16] = system: Mus musculus; test: Anticonvulsant activity in CF1 albino mouse assessed as protection against maximal electroshock-induced seizure at 100 mg/kg, ip after 4 hrs; format: functional, organism-based; procedure, shortened: as §2
[17] = system: Mus musculus; test: Neurotoxicity in CF1 albino mouse at 10 mg/kg, ip after 0.5 hrs by rotarod test; format: toxicity, organism-based; settings: in vivo
Procedure, shortened: (§5)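 Rotarod neurotoxicity in male CF-1 mice dosed ip as 0.5% methylcellulose suspension: mouse placed on 1 inch knurled rod rotating at 6 rpm; toxicity when the animal falls off three times within 1 min, with other signs noted. Scored as toxic/tested at 0.5 h and 4 h.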

[18] = system: Mus musculus; test: Anticonvulsant activity in CF1 albino mouse assessed as protection against 6 Hz-psychomotor-induced seizure at 50 mg/kg, ip after 0.5 hrs; format: functional, organism-based
Procedure, shortened: (§6)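 Male CF-1 mice, ip suspension in 0.5% methylcellulose. Corneal stimulation 0.2 ms monopolar rectangular pulses at 6 Hz, 32 mA for 3 s via constant-current device; mice without minimal clonic phase seizure counted protected. Groups of four; read at 0.25, 0.5, 1, 2, 4 h; result as protected/tested.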

[19] = system: Mus musculus; test: Anticonvulsant activity in CF1 albino mouse assessed as protection against 6 Hz-psychomotor-induced seizure at 50 mg/kg, ip after 1 hr; format: functional, organism-based; procedure, shortened: as §6
[20] = system: Mus musculus; test: Anticonvulsant activity in CF1 albino mouse assessed as protection against maximal electroshock-induced seizure at 10 mg/kg, ip after 0.5 hrs; format: functional, organism-based; procedure, shortened: as §2
[21] = system: Mus musculus; test: Neurotoxicity in CF1 albino mouse assessed as unable to grasp rotarod at 100 mg/kg, ip after 0.5 hrs by rotarod test; format: toxicity, organism-based; settings: in vivo; procedure, shortened: as §5
[22] = system: Mus musculus; test: Anticonvulsant activity in CF1 albino mouse assessed as protection against 6 Hz-psychomotor-induced seizure at 50 mg/kg, ip after 0.25 hrs; format: functional, organism-based; procedure, shortened: as §6
[23] = system: Rattus norvegicus; test: Anticonvulsant activity in Sprague-Dawley rat assessed as protection against maximal electroshock-induced seizure at 30 mg/kg, po; format: functional
[24] = system: Mus musculus; test: Anticonvulsant activity in CF1 albino mouse assessed as protection against maximal electroshock-induced seizure at 3 mg/kg, ip after 0.5 hrs; format: functional, organism-based; procedure, shortened: as §2
[25] = system: Mus musculus; test: Neurotoxicity in CF1 albino mouse at 50 mg/kg, ip after 4 hrs by rotarod test; format: toxicity, organism-based; settings: in vivo; procedure, shortened: as §3
[26] = system: Mus musculus; test: Neurotoxicity in CF1 albino mouse at 3 mg/kg, ip after 0.5 hrs by rotarod test; format: toxicity, organism-based; settings: in vivo; procedure, shortened: as §3
[27] = system: Mus musculus; test: Neurotoxicity in CF1 albino mouse at 50 mg/kg, ip after 2 hrs by rotarod test; format: toxicity, organism-based; settings: in vivo; procedure, shortened: as §3
[28] = system: Mus musculus; test: Neurotoxicity in CF1 albino mouse at 50 mg/kg, ip after 1 hr by rotarod test; format: toxicity, organism-based; settings: in vivo; procedure, shortened: as §3
[29] = system: Mus musculus; test: Neurotoxicity in CF1 albino mouse at 50 mg/kg, ip after 0.5 hrs by rotarod test; format: toxicity, organism-based; settings: in vivo; procedure, shortened: as §3
[30] = system: Mus musculus; test: Anticonvulsant activity in CF1 albino mouse assessed as protection against 6 Hz-psychomotor-induced seizure at 50 mg/kg, ip after 4 hrs; format: functional, organism-based; procedure, shortened: as §6
[31] = system: Mus musculus; test: Neurotoxicity in CF1 albino mouse assessed as death at 300 mg/kg, ip after 0.5 hrs by rotarod test; format: toxicity, organism-based; settings: in vivo; procedure, shortened: as §4
[32] = system: Mus musculus; test: Neurotoxicity in CF1 albino mouse assessed as unable to grasp rotarod, death and loss of righting reflux at 100 mg/kg, ip after 0.5 hrs by rotarod test; format: toxicity, organism-based; settings: in vivo; procedure, shortened: as §4
[33] = system: Mus musculus; test: Neurotoxicity in CF1 albino mouse assessed as unable to grasp rotarod, diarrhea and clonic seizure at 100 mg/kg, ip after 0.5 hrs by rotarod test; format: toxicity, organism-based; settings: in vivo; procedure, shortened: as §5
[34] = system: Rattus norvegicus; test: Neurotoxicity in Sprague-Dawley rat at 30 mg/kg, po by rotarod test; format: toxicity, organism-based; settings: in vivo
Procedure, shortened: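 Oral dosing in male Sprague–Dawley rats, compound as a suspension in 0.5% methylcellulose. Rotarod neurotoxicity on a 1 inch knurled rod turning at 6 rpm, with three falls in 1 min scored as toxic. Reported as toxic/tested.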

Row | Structure (SMILES) | Activity [1] | Activity [2] | Activity [3] | Activity [4] | Activity [5] | pKi [6] | Activity [7] | Activity [8] | Activity [9] | Activity [10] | Activity [11] | Activity [15] | Activity [16] | Activity [17] | Activity [20] | Activity [23] | Activity [24] | Activity [26] | Activity [31] | other results
1 | CC1CCN(CCCCCCCOc2cccc(Cl)c2)CC1.O=C(O)C(=O)O | inactive | inactive | inactive | inactive | inactive | 6.09 | Non-toxic | inactive | inactive | Non-toxic | Non-toxic | Non-toxic | Active |  |  |  |  |  |  | Activity [12]: Toxic; Activity [13]: Active; Activity [14]: Toxic
2 | CC1CCCN(CCCCCCOc2cccc(Cl)c2)C1.O=C(O)C(=O)O (stereo not drawn) | inactive | Active | inactive | Active | inactive | 6.76 | Non-toxic | inactive | inactive | Non-toxic | Non-toxic | Non-toxic | Active | Non-toxic | inactive | inactive | inactive | Non-toxic | Toxic | Activity [18]: inactive; Activity [19]: inactive; Activity [21]: Toxic; Activity [22]: inactive; Activity [25]: Non-toxic; Activity [27]: Non-toxic; Activity [28]: Non-toxic; Activity [29]: Non-toxic; Activity [30]: inactive
3 | Clc1ccc(OCCCCCN2CCCCCC2)cc1.O=C(O)C(=O)O | inactive | Active | inactive |  | inactive | 6.43 | Non-toxic | inactive | inactive | Non-toxic | Non-toxic | Non-toxic | Active | Non-toxic | inactive |  | inactive | Non-toxic | Toxic | Activity [32]: Toxic
4 | CC1CCN(CCCCCCCOc2ccc(Cl)cc2)CC1.O=C(O)C(=O)O | inactive | Active | inactive | Active | inactive | 6.33 | Non-toxic | inactive | inactive | Non-toxic | Non-toxic | Non-toxic | Active | Non-toxic | inactive | inactive | inactive | Non-toxic | Toxic | Activity [33]: Toxic; Activity [34]: Non-toxic
